According to ChEMBL document CHEMBL1132410, “5-Chloro-N-(4-methoxy-3-piperazin-1-yl- phenyl)-3-methyl-2-benzothiophenesulfon- amide (SB-271046): a potent, selective, and orally bioavailable 5-HT6 receptor antagonist” (J Med Chem, 1999):
Values belong to the molecule of their own block, whether it stands above or below them.

Assays:
[1] = target: T1, 5-hydroxytryptamine receptor 1A (Homo sapiens, UniProt P08908); assay: Compound was tested for its binding affinity against 5-hydroxytryptamine 1A receptor in human cloned receptors in HEK 293 cells using [3H]8-OH-DPAT; type: cell-based, HEK293
T1 sequence (P08908 whole entry): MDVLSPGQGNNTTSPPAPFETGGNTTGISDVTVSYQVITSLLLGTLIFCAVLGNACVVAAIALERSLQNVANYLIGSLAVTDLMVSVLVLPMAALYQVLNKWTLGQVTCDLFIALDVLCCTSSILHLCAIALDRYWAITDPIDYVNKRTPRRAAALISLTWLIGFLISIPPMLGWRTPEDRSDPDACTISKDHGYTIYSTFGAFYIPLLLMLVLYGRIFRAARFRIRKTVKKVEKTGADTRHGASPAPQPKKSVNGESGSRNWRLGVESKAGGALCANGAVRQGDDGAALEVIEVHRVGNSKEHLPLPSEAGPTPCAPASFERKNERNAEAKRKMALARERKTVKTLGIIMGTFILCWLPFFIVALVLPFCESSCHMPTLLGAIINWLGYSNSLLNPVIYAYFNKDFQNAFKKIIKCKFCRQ
Summary of the method: (§1)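 Radioligand binding at human cloned receptors; cell hosts and radioligands as listed per line: 5-HT1A, 5-HT2A, 5-HT2B, 5-HT2C and 5-HT7 in HEK 293 cells; 5-HT1B, 5-HT1D, 5-HT1E, 5-HT1F, D2 and D3 in CHO cells; 5-HT6 in HeLa cells. Values are the mean of at least two determinations, each within 0.2 log unit of the mean.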

[2] = target: 5-hydroxytryptamine receptor 1B (Homo sapiens, UniProt P28222); assay: Compound was tested for its binding affinity against human cloned 5-hydroxytryptamine 1B receptor in CHO cells using [3H]5-HT; type: cell-based; summary of the method: as §1
Sequence of 5-hydroxytryptamine receptor 1B (P28222 whole entry): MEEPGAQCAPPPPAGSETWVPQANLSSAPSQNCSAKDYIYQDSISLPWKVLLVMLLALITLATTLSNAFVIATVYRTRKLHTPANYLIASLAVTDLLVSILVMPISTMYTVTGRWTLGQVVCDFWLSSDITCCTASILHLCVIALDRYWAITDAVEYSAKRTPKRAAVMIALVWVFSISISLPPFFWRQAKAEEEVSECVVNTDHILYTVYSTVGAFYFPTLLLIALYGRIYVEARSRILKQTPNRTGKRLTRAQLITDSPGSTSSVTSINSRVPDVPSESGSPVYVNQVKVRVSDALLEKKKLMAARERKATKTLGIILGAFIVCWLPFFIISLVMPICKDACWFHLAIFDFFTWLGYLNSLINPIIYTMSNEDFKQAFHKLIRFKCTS

[3] = target: 5-hydroxytryptamine receptor 1D (Homo sapiens, UniProt P28221); assay: Compound was tested for its binding affinity against human cloned 5-hydroxytryptamine 1D receptor in CHO cells using [3H]5-HT; type: cell-based; summary of the method: as §1
Sequence of 5-hydroxytryptamine receptor 1D (P28221 whole entry): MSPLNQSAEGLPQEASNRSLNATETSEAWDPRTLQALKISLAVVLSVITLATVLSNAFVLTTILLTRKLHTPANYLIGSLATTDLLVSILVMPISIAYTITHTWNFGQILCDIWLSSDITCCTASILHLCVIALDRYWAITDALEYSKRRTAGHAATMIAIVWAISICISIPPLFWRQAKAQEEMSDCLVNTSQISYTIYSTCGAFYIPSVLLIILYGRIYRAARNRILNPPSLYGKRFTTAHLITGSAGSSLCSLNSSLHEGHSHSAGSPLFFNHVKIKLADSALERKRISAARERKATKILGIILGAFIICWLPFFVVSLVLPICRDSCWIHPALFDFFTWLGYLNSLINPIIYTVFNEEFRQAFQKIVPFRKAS

[4] = target: 5-hydroxytryptamine receptor 1E (Homo sapiens, UniProt P28566); assay: Compound was tested for its binding affinity against cloned human 5-hydroxytryptamine 1E receptor in CHO cells using [3H]-5-HT; type: cell-based; summary of the method: as §1
Sequence of 5-hydroxytryptamine receptor 1E (P28566 whole entry): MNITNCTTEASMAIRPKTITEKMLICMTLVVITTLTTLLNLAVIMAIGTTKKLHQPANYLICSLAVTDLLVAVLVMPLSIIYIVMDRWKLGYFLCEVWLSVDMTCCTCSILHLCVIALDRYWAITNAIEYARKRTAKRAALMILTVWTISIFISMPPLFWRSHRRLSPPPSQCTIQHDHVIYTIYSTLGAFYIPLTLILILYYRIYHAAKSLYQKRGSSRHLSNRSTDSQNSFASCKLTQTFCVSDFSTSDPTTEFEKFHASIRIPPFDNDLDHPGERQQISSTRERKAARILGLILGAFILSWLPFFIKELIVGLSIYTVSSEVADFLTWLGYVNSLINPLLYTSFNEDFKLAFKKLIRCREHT

[5] = target: 5-hydroxytryptamine receptor 2A (Homo sapiens, UniProt P28223); assay: Compound was tested for its binding affinity against 5-hydroxytryptamine 2A receptor in human cloned receptors in HEK 293 cells using [3H]ketanserin; type: cell-based, HEK293; summary of the method: as §1
Sequence of 5-hydroxytryptamine receptor 2A (P28223 whole entry): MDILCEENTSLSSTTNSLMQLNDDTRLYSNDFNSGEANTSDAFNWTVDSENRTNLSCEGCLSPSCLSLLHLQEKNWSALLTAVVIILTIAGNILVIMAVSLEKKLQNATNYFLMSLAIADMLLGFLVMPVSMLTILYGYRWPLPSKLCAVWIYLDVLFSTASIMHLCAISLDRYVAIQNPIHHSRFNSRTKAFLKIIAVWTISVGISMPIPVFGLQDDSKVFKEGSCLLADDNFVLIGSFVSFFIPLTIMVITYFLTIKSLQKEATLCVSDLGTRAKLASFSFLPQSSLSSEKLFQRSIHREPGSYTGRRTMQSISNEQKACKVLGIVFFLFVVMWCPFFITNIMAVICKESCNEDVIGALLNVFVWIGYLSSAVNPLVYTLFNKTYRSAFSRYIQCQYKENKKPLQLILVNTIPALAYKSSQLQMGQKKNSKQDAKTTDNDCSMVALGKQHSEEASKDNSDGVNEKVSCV

[6] = target: T2, 5-hydroxytryptamine receptor 1F (Homo sapiens, UniProt P30939); assay: Compound was tested for its binding affinity against 5-hydroxytryptamine 1F receptor in human cloned receptors in CHO cells using [3H]5-HT; type: cell-based; summary of the method: as §1
T2 sequence (P30939 whole entry): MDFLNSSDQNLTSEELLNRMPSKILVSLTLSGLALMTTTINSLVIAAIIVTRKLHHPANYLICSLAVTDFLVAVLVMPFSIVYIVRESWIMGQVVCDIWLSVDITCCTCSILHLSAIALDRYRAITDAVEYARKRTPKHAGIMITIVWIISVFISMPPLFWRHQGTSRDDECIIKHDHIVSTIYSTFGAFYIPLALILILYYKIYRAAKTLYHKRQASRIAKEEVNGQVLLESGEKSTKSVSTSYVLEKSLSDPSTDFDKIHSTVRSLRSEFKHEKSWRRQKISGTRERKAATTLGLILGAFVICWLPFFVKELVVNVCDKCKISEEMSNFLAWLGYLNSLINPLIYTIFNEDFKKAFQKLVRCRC

[7] = target: 5-hydroxytryptamine receptor 2B (Homo sapiens, UniProt P41595); assay: Compound was tested for its binding affinity against cloned human 5-hydroxytryptamine 2B receptor in HEK 293 cells using [3H]5-HT; type: cell-based, HEK293; summary of the method: as §1
Sequence of 5-hydroxytryptamine receptor 2B (P41595 whole entry): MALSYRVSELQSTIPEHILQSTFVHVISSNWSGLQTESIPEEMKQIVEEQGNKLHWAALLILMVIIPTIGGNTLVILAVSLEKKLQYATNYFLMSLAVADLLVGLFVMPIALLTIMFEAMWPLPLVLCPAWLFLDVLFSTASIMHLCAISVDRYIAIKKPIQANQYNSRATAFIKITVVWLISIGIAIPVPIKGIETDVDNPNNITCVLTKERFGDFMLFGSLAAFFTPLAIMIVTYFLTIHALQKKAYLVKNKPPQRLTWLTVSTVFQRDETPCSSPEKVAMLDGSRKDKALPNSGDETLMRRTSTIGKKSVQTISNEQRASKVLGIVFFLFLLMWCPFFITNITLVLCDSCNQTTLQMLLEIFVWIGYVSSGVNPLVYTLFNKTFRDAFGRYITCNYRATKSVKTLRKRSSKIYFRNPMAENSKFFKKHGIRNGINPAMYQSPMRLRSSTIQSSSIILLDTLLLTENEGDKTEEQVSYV

[8] = target: 5-hydroxytryptamine receptor 4 (Homo sapiens, UniProt Q13639); assay: Compound was tested for its binding affinity against 5-hydroxytryptamine 4 receptor
Sequence of 5-hydroxytryptamine receptor 4 (Q13639 whole entry): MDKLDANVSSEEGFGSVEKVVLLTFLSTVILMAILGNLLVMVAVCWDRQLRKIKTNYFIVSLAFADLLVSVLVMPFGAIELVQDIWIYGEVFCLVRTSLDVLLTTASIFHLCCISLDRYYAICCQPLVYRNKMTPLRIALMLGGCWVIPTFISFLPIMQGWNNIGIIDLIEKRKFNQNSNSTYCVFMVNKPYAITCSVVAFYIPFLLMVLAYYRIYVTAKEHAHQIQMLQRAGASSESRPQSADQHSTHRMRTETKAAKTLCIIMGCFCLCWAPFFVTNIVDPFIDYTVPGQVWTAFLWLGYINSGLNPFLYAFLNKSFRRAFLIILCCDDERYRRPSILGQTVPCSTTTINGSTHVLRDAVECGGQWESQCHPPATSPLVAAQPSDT

[9] = target: 5-hydroxytryptamine receptor 7 (Homo sapiens, UniProt P34969); assay: Compound was tested for its binding affinity against human cloned 5-hydroxytryptamine 7 receptor in HEK 293 cells using [3H]5-CT; type: cell-based, HEK293; summary of the method: as §1
Sequence of 5-hydroxytryptamine receptor 7 (P34969 whole entry): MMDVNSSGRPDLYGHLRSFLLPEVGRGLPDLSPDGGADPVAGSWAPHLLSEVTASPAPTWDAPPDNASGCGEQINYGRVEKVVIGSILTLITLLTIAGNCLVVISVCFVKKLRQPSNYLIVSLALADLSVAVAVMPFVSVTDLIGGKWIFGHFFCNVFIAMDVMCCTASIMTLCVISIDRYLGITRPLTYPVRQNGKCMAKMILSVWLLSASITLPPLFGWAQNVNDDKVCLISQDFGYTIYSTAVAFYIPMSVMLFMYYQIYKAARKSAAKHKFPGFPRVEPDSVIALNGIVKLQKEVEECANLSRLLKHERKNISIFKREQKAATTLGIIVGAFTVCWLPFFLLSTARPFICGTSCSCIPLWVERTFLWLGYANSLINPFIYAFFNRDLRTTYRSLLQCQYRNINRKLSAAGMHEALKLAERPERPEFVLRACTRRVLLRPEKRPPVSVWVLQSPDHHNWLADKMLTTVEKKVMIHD

[10] = target: T3, Alpha-1B adrenergic receptor (Homo sapiens, UniProt P35368); assay: Compound was tested for its binding affinity against Alpha-1B adrenergic receptor
T3 sequence (P35368 whole entry): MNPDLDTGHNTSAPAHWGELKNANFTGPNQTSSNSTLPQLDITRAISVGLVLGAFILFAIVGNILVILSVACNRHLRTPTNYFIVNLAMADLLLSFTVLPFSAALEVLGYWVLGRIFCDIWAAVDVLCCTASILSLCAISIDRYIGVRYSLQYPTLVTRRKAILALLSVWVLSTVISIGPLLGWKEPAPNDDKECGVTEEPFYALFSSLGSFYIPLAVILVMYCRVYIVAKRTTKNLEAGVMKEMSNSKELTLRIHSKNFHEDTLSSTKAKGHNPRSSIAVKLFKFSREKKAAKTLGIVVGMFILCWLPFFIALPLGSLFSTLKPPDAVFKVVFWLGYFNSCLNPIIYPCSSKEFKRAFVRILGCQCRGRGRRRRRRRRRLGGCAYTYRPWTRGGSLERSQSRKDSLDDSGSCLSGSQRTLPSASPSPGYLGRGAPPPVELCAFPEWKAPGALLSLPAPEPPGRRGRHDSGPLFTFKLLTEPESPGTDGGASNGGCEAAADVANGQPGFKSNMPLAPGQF

D(3) dopamine receptor = D(3) dopamine receptor (Homo sapiens, UniProt P35462); assay: Compound was tested for its binding affinity against Dopamine receptor D3 in human cloned receptors in CHO cells using [125 I]iodosulpride; type: cell-based; summary of the method: as §1
D(2) dopamine receptor = D(2) dopamine receptor (Homo sapiens, UniProt P14416); assay: Compound was tested for its binding affinity against Dopamine receptor D2 in human cloned receptors in CHO cells using [125 I]iodosulpride; type: cell-based; summary of the method: as §1
Sequence of D(2) dopamine receptor (P14416 whole entry): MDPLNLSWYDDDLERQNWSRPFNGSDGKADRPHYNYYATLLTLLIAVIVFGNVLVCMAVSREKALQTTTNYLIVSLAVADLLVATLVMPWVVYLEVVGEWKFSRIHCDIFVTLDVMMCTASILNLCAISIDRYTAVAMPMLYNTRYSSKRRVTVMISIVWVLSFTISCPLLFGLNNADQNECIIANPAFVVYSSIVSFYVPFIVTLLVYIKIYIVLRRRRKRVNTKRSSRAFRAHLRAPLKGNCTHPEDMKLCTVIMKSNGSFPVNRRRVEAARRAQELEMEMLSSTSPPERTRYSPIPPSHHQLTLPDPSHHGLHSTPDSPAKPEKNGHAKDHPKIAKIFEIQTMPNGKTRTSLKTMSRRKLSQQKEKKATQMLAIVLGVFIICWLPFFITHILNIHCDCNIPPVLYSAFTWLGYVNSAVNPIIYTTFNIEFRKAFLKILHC

[11] = target: T4, 5-hydroxytryptamine receptor 2C (Homo sapiens, UniProt P28335); assay: Compound was tested for its binding affinity against human cloned 5-hydroxytryptamine 2C receptor in HEK 293 cells using [3H]mesulergine; type: cell-based, HEK293; summary of the method: as §1
T4 sequence (P28335 whole entry): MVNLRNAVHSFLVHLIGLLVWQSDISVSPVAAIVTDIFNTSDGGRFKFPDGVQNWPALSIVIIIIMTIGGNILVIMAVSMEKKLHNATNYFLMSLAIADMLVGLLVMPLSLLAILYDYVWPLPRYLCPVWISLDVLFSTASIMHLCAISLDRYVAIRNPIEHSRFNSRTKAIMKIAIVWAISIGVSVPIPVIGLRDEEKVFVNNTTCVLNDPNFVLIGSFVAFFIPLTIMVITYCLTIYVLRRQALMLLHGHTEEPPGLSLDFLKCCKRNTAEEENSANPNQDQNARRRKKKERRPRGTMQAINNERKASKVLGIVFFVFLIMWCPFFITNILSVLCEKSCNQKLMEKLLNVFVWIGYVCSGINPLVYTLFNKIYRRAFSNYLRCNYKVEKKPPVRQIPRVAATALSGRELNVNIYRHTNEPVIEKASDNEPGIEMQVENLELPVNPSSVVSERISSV

[12] = target: 5-hydroxytryptamine receptor 6 (Homo sapiens, UniProt P50406); assay: Binding affinity against human cloned 5-hydroxytryptamine 6 receptor in HeLa cells using [3H]LSD; type: cell-based; summary of the method: as §1
Sequence of 5-hydroxytryptamine receptor 6 (P50406 whole entry): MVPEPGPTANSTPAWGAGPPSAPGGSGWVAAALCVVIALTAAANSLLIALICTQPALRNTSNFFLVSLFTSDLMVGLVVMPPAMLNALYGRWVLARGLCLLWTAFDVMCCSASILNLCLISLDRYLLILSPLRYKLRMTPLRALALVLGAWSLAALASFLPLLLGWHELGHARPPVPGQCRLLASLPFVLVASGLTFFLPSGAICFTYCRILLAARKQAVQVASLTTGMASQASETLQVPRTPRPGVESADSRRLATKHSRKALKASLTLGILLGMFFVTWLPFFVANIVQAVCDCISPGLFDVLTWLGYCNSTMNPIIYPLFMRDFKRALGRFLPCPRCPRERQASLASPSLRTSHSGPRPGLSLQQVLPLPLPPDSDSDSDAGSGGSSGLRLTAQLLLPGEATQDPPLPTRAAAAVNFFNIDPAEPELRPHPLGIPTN

Homo sapiens = organism: Homo sapiens; assay: Selectivity for 5-HT6 receptors with respect to the 5-HT1A, 5-HT1B, 5-HT1D, 5-HT1E, 5-HT1F, 5-HT2A, 5-HT2B, 5-HT2C, 5-HT4, 5-HT7, Alpha-1B, D2, D3 receptors.
[13] = target: T3, Alpha-1B adrenergic receptor; assay: Compound was tested for its binding affinity against adrenergic Alpha-1B adrenergic receptor
Cytochrome P450 1A2 = target: T5, Cytochrome P450 1A2 (Homo sapiens, UniProt P05177); assay: Inhibition of human cytochrome P450 1A2 activity as caffeine N3 demethylation (500 uM); type: ADME
T5 sequence (P05177 whole entry): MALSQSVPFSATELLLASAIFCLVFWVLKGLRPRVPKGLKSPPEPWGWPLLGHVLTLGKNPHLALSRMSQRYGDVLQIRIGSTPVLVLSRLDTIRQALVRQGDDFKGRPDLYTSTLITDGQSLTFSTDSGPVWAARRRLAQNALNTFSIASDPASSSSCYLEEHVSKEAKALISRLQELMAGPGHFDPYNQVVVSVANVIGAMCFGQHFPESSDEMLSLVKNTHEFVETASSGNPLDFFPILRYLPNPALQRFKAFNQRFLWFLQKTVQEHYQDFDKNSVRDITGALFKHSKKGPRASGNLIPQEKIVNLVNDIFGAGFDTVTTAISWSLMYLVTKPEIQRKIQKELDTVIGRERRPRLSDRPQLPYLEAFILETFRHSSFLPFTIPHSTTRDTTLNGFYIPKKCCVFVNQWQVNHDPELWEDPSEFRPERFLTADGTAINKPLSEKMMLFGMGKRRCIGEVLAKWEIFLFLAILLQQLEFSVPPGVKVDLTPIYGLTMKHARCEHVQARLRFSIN
Summary of the method: (§2)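 Heterologously expressed human CYP isoforms in isoform-selective assays, with substrate at its Km. CYP1A2: caffeine N3-demethylation (500 μM). CYP2C9: tolbutamide methylhydroxylation (100 μM). CYP2C19: S-mephenytoin 4-hydroxylation (100 μM). CYP2D6: bufuralol 1'-hydroxylation (10 μM). CYP3A4: total cyclosporin oxidation (1 μM). IC50 is the mean of duplicate determinations, agreeing within 10%.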

Cytochrome P450 2C19 = Cytochrome P450 2C19 (Homo sapiens, UniProt P33261); assay: Inhibition of human cytochrome P450 2C19 as S-mephenytoin-4-hydroxylation (100 uM); type: ADME; summary of the method: as §2
Cytochrome P450 2C9 = Cytochrome P450 2C9 (Homo sapiens, UniProt P11712); assay: Inhibitory potential of human cytochrome P450 2C9 as Tolbutamide methylhydroxylation (100 uM); type: ADME; summary of the method: as §2
Sequence of Cytochrome P450 2C9 (P11712 whole entry): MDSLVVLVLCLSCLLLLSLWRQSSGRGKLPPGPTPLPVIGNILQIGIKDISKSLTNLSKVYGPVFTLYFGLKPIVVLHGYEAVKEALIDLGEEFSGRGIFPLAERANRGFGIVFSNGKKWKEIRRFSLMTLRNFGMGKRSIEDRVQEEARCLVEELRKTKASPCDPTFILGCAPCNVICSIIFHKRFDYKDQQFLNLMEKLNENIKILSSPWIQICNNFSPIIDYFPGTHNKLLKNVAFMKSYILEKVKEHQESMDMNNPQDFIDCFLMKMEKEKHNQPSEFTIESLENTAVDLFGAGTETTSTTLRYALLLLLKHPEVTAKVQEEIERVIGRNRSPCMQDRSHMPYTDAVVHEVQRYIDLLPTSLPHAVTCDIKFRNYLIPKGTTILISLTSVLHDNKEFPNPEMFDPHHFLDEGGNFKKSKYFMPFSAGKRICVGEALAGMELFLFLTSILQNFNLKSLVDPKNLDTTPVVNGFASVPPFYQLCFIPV

Cytochrome P450 2D6 = Cytochrome P450 2D6 (Homo sapiens, UniProt P10635); assay: Inhibition of human cytochrome P450 2D6 as bufuralol 1''-hydroxylation (10 uM); type: ADME; summary of the method: as §2
Sequence of Cytochrome P450 2D6 (P10635 whole entry): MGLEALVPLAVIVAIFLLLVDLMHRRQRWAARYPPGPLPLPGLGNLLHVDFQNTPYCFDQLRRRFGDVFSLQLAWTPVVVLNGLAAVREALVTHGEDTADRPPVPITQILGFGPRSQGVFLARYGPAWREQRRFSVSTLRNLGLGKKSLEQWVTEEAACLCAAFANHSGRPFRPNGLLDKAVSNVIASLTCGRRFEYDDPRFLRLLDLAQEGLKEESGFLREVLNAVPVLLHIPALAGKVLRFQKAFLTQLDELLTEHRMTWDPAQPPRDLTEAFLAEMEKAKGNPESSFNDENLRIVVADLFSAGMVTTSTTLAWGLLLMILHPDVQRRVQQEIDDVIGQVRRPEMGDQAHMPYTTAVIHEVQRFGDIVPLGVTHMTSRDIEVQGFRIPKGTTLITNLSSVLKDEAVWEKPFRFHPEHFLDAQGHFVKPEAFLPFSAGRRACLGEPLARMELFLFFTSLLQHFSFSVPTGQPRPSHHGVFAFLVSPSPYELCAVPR

Structure (SMILES): COc1ccc(NS(=O)(=O)c2sc3ccc(Cl)cc3c2C)cc1N1CCNCC1
Ki [2]: 794 nM | Ki [3]: 251 nM | Ki [4]: > 10000 nM | Ki [5]: > 2510 nM | Ki [6]: > 1000 nM | Ki [7]: > 3980 nM | Ki [13]: 2000 nM | IC50 (Cytochrome P450 1A2): 66000 nM | IC50 (Cytochrome P450 2C19): 26000 nM | IC50 (Cytochrome P450 2C9): > 100000 nM | IC50 (Cytochrome P450 2D6): 32000 nM | Ki (D(2) dopamine receptor): 2510 nM | Ki [11]: 2000 nM

Structure (SMILES): COc1ccc(NS(=O)(=O)c2ccc([N+](=O)[O-])cc2)cc1N1CCN(C)CC1
Ki [12]: 79.4 nM

Structure (SMILES): CNc1cc(NS(=O)(=O)c2ccc(N)cc2)nc(NC)n1
Ki [12]: 50.1 nM

Further lines, results first:

Ki [1]: 501 nM | Ki [2]: 794 nM | Ki [3]: 200 nM | Ki [4]: 2510 nM | Ki [5]: 1000 nM | Ki [6]: 251 nM | Ki [7]: 1000 nM | Ki [8]: 3160 nM | Ki [9]: 3160 nM | Ki [10]: 2000 nM | Ki (D(3) dopamine receptor): 200 nM | Ki (D(2) dopamine receptor): 794 nM | Ki [11]: 501 nM
Structure (SMILES): COc1ccc(NS(=O)(=O)c2sc3ccc(Cl)cc3c2C)cc1N1CCN(C)CC1

Ki [12]: 0.794 nM | Selectivity (Homo sapiens): > 250
Structure (SMILES): COc1ccc(NS(=O)(=O)c2ccc3c(Cl)cccc3c2)cc1N1CCN(C)CC1

Ki [12]: 1 nM | Selectivity (Homo sapiens): > 125
Structure (SMILES): COc1ccc(NS(=O)(=O)c2cc(I)ccc2C)cc1N1CCN(C)CC1

Ki [12]: 10 nM | Selectivity (Homo sapiens): 80
Structure (SMILES): COc1ccc(NS(=O)(=O)c2ccccc2)cc1N1CCN(C)CC1

Ki [12]: 794 nM
Structure (SMILES): COc1ccc(NS(=O)(=O)c2cn(C)cn2)cc1N1CCN(C)CC1
